Experimental data: ChEMBL document CHEMBL5252510, “A Novel Potent Oral Series of VEGFR2 Inhibitors Abrogate Tumor Growth by Inhibiting Angiogenesis” (J Med Chem, 2016)
Activity calls are given as the source filed them. The rule behind the calls is not given here.

Experiments:
[1] = Tmax in OFA rat at 25 mg/kg, po measured upto 24 hrs by HPLC/UV analysis; type: ADME, organism-based; details: in vivo
Summary of the method: (§1)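 Female OFA rats, femoral artery/vein catheterized and recovered 96 h. Oral gavage of a micronized suspension in 0.5 % carboxymethyl cellulose at 25 or 3 mg/kg. Bioavailability taken against femoral-vein iv dosing. Plasma sampled 5 min–24 h (9 time points).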

[2] = Volume of distribution at steady state in OFA rat at 2.5 mg/kg, iv measured upto 24 hrs by HPLC/UV analysis; type: ADME, organism-based; details: in vivo, read-out: Vdss
Summary of the method: (§2)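 Female OFA rats with femoral artery and vein catheters, 96 h recovery. IV into femoral vein: 2.5 mg/kg in ethanol/dimethylisosorbide/PEG400/D5W (10/15/35/40) or 1 mg/kg in NMP/PEG200 (30:70). Plasma sampled at 5, 15, 30 min, 1, 2, 4, 6, 8, 24 h; drug measured by HPLC (UV or MS-MS stated); parameters dose normalized, n=2-4.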

[3] = molecular target: RAF proto-oncogene serine/threonine-protein kinase (Homo sapiens) (UniProt P04049); assay: Inhibition of human recombinant GST-fused cRAF expressed in baculovirus expression system using poly-Glu-Tyr (4:1) as substrate measured after 10 mins in presence of gamma-[33P]-ATP by scintillation counting analysis
RAF proto-oncogene serine/threonine-protein kinase (Homo sapiens), sequence (P04049 whole entry, the tested form may be a part): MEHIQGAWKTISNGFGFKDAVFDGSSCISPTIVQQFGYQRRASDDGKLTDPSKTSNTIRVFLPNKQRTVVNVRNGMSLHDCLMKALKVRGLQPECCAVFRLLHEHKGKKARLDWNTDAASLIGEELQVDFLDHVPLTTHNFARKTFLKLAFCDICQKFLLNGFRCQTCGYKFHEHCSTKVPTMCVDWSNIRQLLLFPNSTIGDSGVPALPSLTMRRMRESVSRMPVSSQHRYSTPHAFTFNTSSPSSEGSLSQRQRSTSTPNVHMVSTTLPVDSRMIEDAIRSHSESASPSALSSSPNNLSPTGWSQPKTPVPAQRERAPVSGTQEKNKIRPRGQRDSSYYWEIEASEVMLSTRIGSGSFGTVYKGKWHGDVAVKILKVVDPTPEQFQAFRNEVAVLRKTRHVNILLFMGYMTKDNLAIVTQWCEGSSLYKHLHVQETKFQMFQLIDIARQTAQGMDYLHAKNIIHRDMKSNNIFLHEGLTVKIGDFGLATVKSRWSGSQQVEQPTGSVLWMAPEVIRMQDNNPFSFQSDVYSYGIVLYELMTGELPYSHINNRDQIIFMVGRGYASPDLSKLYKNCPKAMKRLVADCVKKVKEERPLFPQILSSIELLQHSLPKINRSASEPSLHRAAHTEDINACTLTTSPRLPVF
Summary of the method: (§3)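 GST-fused kinase domains were expressed in baculovirus and purified on glutathione-Sepharose. 10 min at ambient temperature, stopped with EDTA. Filter binding and scintillation counting. IC50 by linear regression of percent inhibition.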

[4] = molecular target: Tyrosine-protein kinase ABL1 (Homo sapiens) (UniProt P00519); assay: Inhibition of human recombinant GST-fused ABL expressed in baculovirus expression system using poly-Glu-Tyr (4:1) as substrate measured after 10 mins in presence of gamma-[33P]-ATP by scintillation counting analysis; summary of the method: as §3
Tyrosine-protein kinase ABL1 (Homo sapiens), sequence (P00519 whole entry, the tested form may be a part): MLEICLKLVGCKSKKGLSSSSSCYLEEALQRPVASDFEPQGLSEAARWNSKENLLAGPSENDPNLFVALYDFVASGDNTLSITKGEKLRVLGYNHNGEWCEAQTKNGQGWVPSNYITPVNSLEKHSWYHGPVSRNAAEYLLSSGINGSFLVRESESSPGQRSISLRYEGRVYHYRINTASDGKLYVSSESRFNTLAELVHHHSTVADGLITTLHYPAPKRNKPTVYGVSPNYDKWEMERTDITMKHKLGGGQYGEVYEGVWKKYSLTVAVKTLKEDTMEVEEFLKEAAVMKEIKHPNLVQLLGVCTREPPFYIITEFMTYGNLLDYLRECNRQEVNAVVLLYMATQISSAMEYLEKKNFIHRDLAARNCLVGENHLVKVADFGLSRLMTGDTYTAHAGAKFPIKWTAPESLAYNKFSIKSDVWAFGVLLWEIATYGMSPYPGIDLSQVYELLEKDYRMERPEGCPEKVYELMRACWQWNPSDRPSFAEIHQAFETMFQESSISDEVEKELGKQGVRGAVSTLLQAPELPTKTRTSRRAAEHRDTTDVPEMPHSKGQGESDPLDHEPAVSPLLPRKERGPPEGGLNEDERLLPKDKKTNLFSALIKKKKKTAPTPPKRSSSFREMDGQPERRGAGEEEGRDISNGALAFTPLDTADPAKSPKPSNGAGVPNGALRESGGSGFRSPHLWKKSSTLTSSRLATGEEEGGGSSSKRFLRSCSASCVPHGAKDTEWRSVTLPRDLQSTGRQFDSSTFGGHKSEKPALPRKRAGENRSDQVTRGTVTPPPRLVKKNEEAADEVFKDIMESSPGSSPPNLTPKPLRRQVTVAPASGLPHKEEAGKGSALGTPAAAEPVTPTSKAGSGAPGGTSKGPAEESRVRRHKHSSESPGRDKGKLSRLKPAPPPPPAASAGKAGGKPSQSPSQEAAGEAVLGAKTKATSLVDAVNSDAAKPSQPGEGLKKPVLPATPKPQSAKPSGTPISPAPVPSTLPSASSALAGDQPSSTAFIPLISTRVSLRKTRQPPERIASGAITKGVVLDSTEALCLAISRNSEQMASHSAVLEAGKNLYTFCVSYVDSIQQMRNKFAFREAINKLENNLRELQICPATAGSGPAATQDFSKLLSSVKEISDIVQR

[5] = Dose normalized AUC(0 to infinity) in OFA rat at 25 mg/kg, po measured upto 24 hrs by HPLC/UV analysis; type: ADME, organism-based; details: in vivo; summary of the method: as §1
[6] = Half life in OFA rat at 25 mg/kg, po measured upto 24 hrs by HPLC/UV analysis; type: ADME, organism-based; details: in vivo; summary of the method: as §1
[7] = system: BN472 cell; assay: Antitumor activity against rat BN472 cell implanted in Brown-Norway rat assessed as reduction in cell growth at 3 mg/kg, po qd measured upto 14 days by Ki67 staining based microscopic analysis; type: functional, organism-based; details: time <= 14.0 day
Summary of the method: (§4)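 BN472-bearing Brown-Norway rats dosed orally; Hoechst dye i.v. shortly before sacrifice to mark perfused vessels; tumors cryosectioned at 10 micron, blocked in 10 % goat serum/0.1 % Triton X-100, stained with rabbit anti-Ki67 (1:200) or anti-caspase 3 (1:10) and fluorescent secondary antibodies; fluorescence microscopy.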

[8] = species on record: Mus musculus; assay: Antiangiogenic activity in C57BL/6jNpa mouse harbouring mouse B16-BL6 cells assessed as reduction in iAUEC level measured after 3 days by DCE-MRI assay relative to control; type: functional; parameters: scale not given: the % may be the effect or the level left; details: time 3 day
Summary of the method: (§5)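 C57BL/6JNpa mice bearing B16/BL6 cervical lymph-node metastases, at least 8 per group, anaesthetized and given contrast agent; DCE-MRI Ktrans and iAUEC (permeability) and Vp (plasma volume) measured before and again after daily treatment; change per mouse recorded, mean ± SEM, one-way ANOVA with Holm-Sidak comparisons versus vehicle.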

[9] = system: B16-BL6; assay: Antitumor activity against mouse B16-BL6 cells implanted in C57BL/6jNpa mouse assessed as primary tumor growth inhibition by measuring T/C ratio at 3 mg/kg, po qd administered once every 2 days started on day 7 post implantation measured after 21 days; type: functional; details: time 7-21 day
Summary of the method: (§6)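 Female C57BL/6JNpa mice, 50000 B16/BL6 cells intradermally in both ear pinnae; primary tumor area (mm²) imaged days 7, 14, 21; randomized day 7 into groups of 5-6, oral dosing in PEG200 or PEG300 vehicle daily (or every 2 days) for 14 days; day 21 cervical lymph nodes weighed, metastasis lysates assayed for TIE-2 by ELISA; T/C ratios.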

[10] = species on record: Mus musculus; assay: Antiangiogenic activity in C57BL/6jNpa mouse harbouring mouse B16-BL6 cells assessed as reduction in tumor plasma volume measured after 3 days by DCE-MRI assay relative to control; type: functional; parameters: scale not given: the % may be the effect or the level left; details: time 3 day; summary of the method: as §5
[11] = system: B16-BL6; assay: Antitumor activity against mouse B16-BL6 cells implanted in C57BL/6jNpa mouse assessed as primary tumor growth inhibition by measuring T/C ratio at 1 mg/kg, po qd administered every 2 days started on day 7 post implantation measured after 21 days; type: functional; details: time 7-21 day; summary of the method: as §6
[12] = Antitumor activity against rat BN472 cell implanted in Brown-Norway rat assessed as T/C ratio at 1 mg/kg, po administered once every 2 days measured upto 14 days; type: functional; details: time <= 14 day
Summary of the method: (§7)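 Female Brown-Norway rats (160-180 g) given 3 mm³ BN472 tumor fragments in mammary fat pads; at about 200 mm², randomized into groups of 7-8 and dosed orally with compound or PEG300 vehicle over 14 days; tumor growth followed, T/C computed; significance by 2-way RM-ANOVA.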

[13] = system: BN472 cell; assay: Antitumor activity against rat BN472 cell implanted in Brown-Norway rat assessed as reduction in perfused blood vessels at 3 mg/kg, po qd measured upto 14 days by Hoechst staining based microscopic analysis; type: functional, organism-based; details: time <= 14.0 day; summary of the method: as §4
[14] = system: B16-BL6; assay: Antitumor activity against mouse B16-BL6 cells implanted in C57BL/6jNpa mouse assessed as primary tumor growth inhibition at 3 mg/kg, po qd administered every 2 days started on day 7 post implantation measured after 21 days; type: functional, organism-based; details: time 7-21 day; summary of the method: as §6
[15] = species on record: Mus musculus; assay: Antiangiogenic activity in C57BL/6jNpa mouse harbouring mouse B16-BL6 cells assessed as reduction in tumor plasma volume by measuring T/C ratio measured after 3 days by DCE-MRI assay; type: functional; details: time 3 day; summary of the method: as §5
[16] = Antitumor activity against rat BN472 cell implanted in Brown-Norway rat assessed as T/C ratio at 1 mg/kg, po qd measured upto 14 days; type: functional; details: time <= 14 day; summary of the method: as §7
[17] = Clearance in OFA rat at 1 mg/kg, iv measured upto 24 hrs by HPLC/UV analysis; type: ADME, organism-based; details: in vivo
Summary of the method: (§8)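 Catheters were placed in the femoral artery and vein of female OFA rats, followed by 96 h recovery. IV doses went into the femoral vein: 2.5 mg/kg in ethanol/dimethylisosorbide/PEG400/5 % glucose (10/15/35/40), or 1 mg/kg in NMP/PEG200 (30:70). Plasma samples at 5, 15, 30 min and 1, 2, 4, 6, 8, 24 h. Parameters reported over 24 h. n=2–4.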

[18] = Half life in OFA rat at 3 mg/kg, po measured upto 24 hrs by HPLC/UV analysis; type: ADME, organism-based; details: in vivo; summary of the method: as §1
[19] = Dose normalized Cmax in OFA rat at 3 mg/kg, po measured upto 24 hrs by HPLC/UV analysis; type: ADME, organism-based; details: in vivo; summary of the method: as §1
[20] = Volume of distribution at steady state in OFA rat at 1 mg/kg, iv measured upto 24 hrs by HPLC/UV analysis; type: ADME, organism-based; details: in vivo, read-out: Vdss; summary of the method: as §2
[21] = Half-life in OFA rat at 1 mg/kg, iv measured upto 24 hrs by HPLC/UV analysis; type: ADME, organism-based; details: in vivo; summary of the method: as §8
[22] = Dose normalized AUC(0 to infinity) in OFA rat at 3 mg/kg, po measured upto 24 hrs by HPLC/UV analysis; type: ADME, organism-based; details: in vivo; summary of the method: as §1

Nc1nccc(Oc2ccc3c(C(=O)Nc4cccc(C(F)(F)F)c4)cccc3c2)n1
Tmax [1]: 2 h | Vd [2]: 1.3 L/kg | inhibition [3]: Active | inhibition [4]: Active | AUC/dose [5]: 1.22 µmol·h/L | half-life [6]: 2 h

Nc1nccc(Oc2ccc3c(C(=O)Nc4ccc(F)c(C(F)(F)F)c4)cccc3c2)n1
Activity [7]: Active | Activity [8]: 65% | T/C [9]: 0.39 | Activity [10]: 65% | T/C [11]: 0.6 | T/C [12]: 0.176 | Activity [13]: Active | Activity [14]: Active | T/C [15]: 0.36 | T/C [16]: 0.028

O=C(Nc1cccc(C(F)(F)F)c1)c1cccc2cc(Oc3cc(CO)ncn3)ccc12 [BFH-772]
clearance [17]: 3 mL/min/kg | half-life [18]: 4.1 h | Cmax/dose [19]: 1570 nM | Vd [20]: 0.63 L/kg | half-life [21]: 2.5 h | AUC/dose [22]: 13.2 µmol·h/L
